# Assay results as given in ChEMBL document CHEMBL1149179, “Synthesis and biological evaluation of a new class of geldanamycin derivatives as potent inhibitors of Hsp90” (J Med Chem, 2004).
# Tests used:
# [1] = molecular target: T1, Heat shock protein HSP90 (Homo sapiens, UniProt P07900+P08238); test: Concentration required to inhibit biotin-GM binding to recombinant heat shock protein 90(rHsp90); assay type: protein assay
# In short: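 rHsp90 coated in PBS overnight at 4 °C. Compound at 100–0.3 µM or DMSO for 60 min at 37 °C. Then 10 µM biotinylated geldanamycin 60 min and 20 µg/mL streptavidin-phycoerythrin 60 min, both at 37 °C, with washes between. Fluorescence read at ex 485/em 580 nm, minus an uncoated-well background. % binding inhibition calculated versus DMSO.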
# [2] = molecular target: T1, Heat shock protein HSP90; test: (§1) Concentration required to inhibit Bis-ANS activity by recombinant heat shock protein 90 (rHSP90) conformational assay
# In short: (§2)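 Compound at 100–0.3 µM or DMSO for 60 min at 37 °C, then bis-ANS (0.1 mM stock) for 30 min at 37 °C. Fluorescence read at ex 393/em 484 nm, minus a no-protein background. IC50 = 50% inhibition of bis-ANS signal versus DMSO; n = 2.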
# [3] = Ratio of inhibitory concentration of rHsp90 and cell lysate Hsp90
# [4] = molecular target: T1, Heat shock protein HSP90; test: Concentration of test compound required for half-maximal inhibition of binding of Heat shock 90 KD protein by MCF-7 cell lysate assay; assay type: cell-based
# In short: (§3)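 Lysate incubated ± compound 30 min at 4 °C, then with biotin-GM on streptavidin magnetic beads 1 h at 4 °C. Beads washed three times and boiled in SDS sample buffer. Bound Hsp90 detected by Western blot and band quantitation. IC50 taken as half-maximal inhibition of binding.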
# [5] = molecular target: T1, Heat shock protein HSP90; test: […] human epidermal growth factor 2 (Her-2) degradation in MCF-7 cells; assay type: cell-based; details: mcf7
# In short: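 MCF7 cells in DMEM with 10% FBS and 10 mM HEPES, treated at 65–70% confluence with compound (1000 nM down to 3 nM, half-log steps) for 16 h. Trypsinized cells stained with PE anti-Her-2 or PE isotype control (1 µg/mL, 15 min). Flow cytometry with 10,000 events; control-subtracted mean fluorescence versus DMSO cells. EC50 = 50% Her-2 degradation; n = 2.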
# [6] = molecular target: T1, Heat shock protein HSP90; test: Concentration of test compound required for inhibition of binding of rHsp90 in MCF-7 cell lysate; assay type: cell-based; in short: as §3
# [7] = test system: MCF7; test: Inhibitory concentration of compound against MCF-7 cells by MTS assay; assay type: functional, cell-based; details: Homo sapiens
# In short: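 MCF7 cells seeded at 2000/well in DMEM with 10% FBS and left overnight to adhere; final culture volume 100 µL. Viability read with MTS/PMS (mixed 20:1, 20 µL per well) as A490 after 2-4 h, with cell-free medium plus MTS-PMS as background. % viable cells taken relative to untreated cells; IC50 is the concentration giving 50% viable cells; n = 2.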
# [8] = as §1; design: species or system Homo sapiens; in short: as §2
SMILES,IC50 [1] [µM],IC50 [2] [µM],Ratio [3],IC50 [4] [µM],IC50 [5] [µM],IC50 [8] [µM],IC50 [6] [µM],IC50 [7] [µM]
CO[C@H]1/C=C\C=C(/C)C(=O)NC2=CC(=O)C(NC(=O)c3cccs3)=C(C[C@@H](C)C[C@H](OC)[C@H](O)[C@@H](C)/C=C(\C)[C@@H]1OC(N)=O)C2=O,2,3,75,0.04,0.4,–,–,–
CO[C@H]1/C=C\C=C(/C)C(=O)NC2=CC(=O)C(NC(=O)c3ccc(CCl)cc3)=C(C[C@@H](C)C[C@H](OC)[C@H](O)[C@@H](C)/C=C(\C)[C@@H]1OC(N)=O)C2=O,4,2,–,–,0.55,–,–,–
COc1ccccc1C(=O)NC1=C2C[C@@H](C)C[C@H](OC)[C@H](O)[C@@H](C)/C=C(\C)[C@H](OC(N)=O)[C@@H](OC)/C=C\C=C(/C)C(=O)NC(=CC1=O)C2=O,1.1,1,–,–,0.18,–,–,–
CO[C@H]1/C=C\C=C(/C)C(=O)NC2=CC(=O)C(c3cccs3)=C(C[C@@H](C)C[C@H](OC)[C@H](O)[C@@H](C)/C=C(\C)[C@@H]1OC(N)=O)C2=O,1.7,1.7,31,0.055,0.25,–,–,–
CO[C@H]1/C=C\C=C(/C)C(=O)NC2=CC(=O)C(NC(=O)c3ccco3)=C(C[C@@H](C)C[C@H](OC)[C@H](O)[C@@H](C)/C=C(\C)[C@@H]1OC(N)=O)C2=O,4,4,–,–,0.5,–,–,–
CO[C@H]1/C=C\C=C(/C)C(=O)NC2=CC(=O)C(NC(=O)OCC(C)C)=C(C[C@@H](C)C[C@H](OC)[C@H](O)[C@@H](C)/C=C(\C)[C@@H]1OC(N)=O)C2=O,4,4,1330,–,0.12,–,0.003,0.18
COc1ccc(C(=O)NC2=C3C[C@@H](C)C[C@H](OC)[C@H](O)[C@@H](C)/C=C(\C)[C@H](OC(N)=O)[C@@H](OC)/C=C\C=C(/C)C(=O)NC(=CC2=O)C3=O)cc1,5,4,–,–,0.4,–,–,–
CO[C@H]1/C=C\C=C(/C)C(=O)NC2=CC(=O)C(NC(=O)c3ccccc3)=C(C[C@@H](C)C[C@H](OC)[C@H](O)[C@@H](C)/C=C(\C)[C@@H]1OC(N)=O)C2=O,4,3,–,–,0.2,–,–,–
CCCN(CCC)Cc1ccc(C(=O)NC2=C3C[C@@H](C)C[C@H](OC)[C@H](O)[C@@H](C)/C=C(\C)[C@H](OC(N)=O)[C@@H](OC)/C=C\C=C(/C)C(=O)NC(=CC2=O)C3=O)cc1,3,1.2,–,–,0.5,–,–,0.5
C=CCNC(=O)NC1=C2C[C@@H](C)C[C@H](OC)[C@H](O)[C@@H](C)/C=C(\C)[C@H](OC(N)=O)[C@@H](OC)/C=C\C=C(/C)C(=O)NC(=CC1=O)C2=O,35,–,–,–,> 10,–,–,–
CO[C@H]1/C=C\C=C(/C)C(=O)NC2=CC(=O)C(NC(=O)c3ccc(CN4CCN(c5ccc(Cl)cc5)CC4)cc3)=C(C[C@@H](C)C[C@H](OC)[C@H](O)[C@@H](C)/C=C(\C)[C@@H]1OC(N)=O)C2=O,1,1,111,–,0.25,–,0.009,0.15
CO[C@H]1/C=C\C=C(/C)C(=O)NC2=CC(=O)C(NC(=O)OCCCCN3CCOCC3)=C(C[C@@H](C)C[C@H](OC)[C@H](O)[C@@H](C)/C=C(\C)[C@@H]1OC(N)=O)C2=O,1,1,100,0.01,0.5,–,–,–
CO[C@H]1/C=C\C=C(/C)C(=O)NC2=CC(=O)C(NC(=O)c3ccc(CN4CCc5ccccc5C4)cc3)=C(C[C@@H](C)C[C@H](OC)[C@H](O)[C@@H](C)/C=C(\C)[C@@H]1OC(N)=O)C2=O,1,1.5,–,–,0.2,–,–,–
CO[C@H]1/C=C\C=C(/C)C(=O)NC2=CC(=O)C(NC(=O)c3ccc([N+](=O)[O-])cc3)=C(C[C@@H](C)C[C@H](OC)[C@H](O)[C@@H](C)/C=C(\C)[C@@H]1OC(N)=O)C2=O,3.5,2,–,–,0.3,–,–,–
CO[C@H]1/C=C\C=C(/C)C(=O)NC2=CC(=O)C(NC(=O)OCc3ccc(OC(C)=O)cc3)=C(C[C@@H](C)C[C@H](OC)[C@H](O)[C@@H](C)/C=C(\C)[C@@H]1OC(N)=O)C2=O,1,2.5,–,–,0.05,–,–,0.04

# Continued, in another order:
IC50 [1] [µM],IC50 [2] [µM],Ratio [3],IC50 [4] [µM],IC50 [5] [µM],IC50 [8] [µM],SMILES,IC50 [6] [µM],IC50 [7] [µM]
3,3,–,–,0.26,–,CCOC(=O)NC1=C2C[C@@H](C)C[C@H](OC)[C@H](O)[C@@H](C)/C=C(\C)[C@H](OC(N)=O)[C@@H](OC)/C=C\C=C(/C)C(=O)NC(=CC1=O)C2=O,–,–
3,3,43,0.07,0.28,–,CO[C@H]1/C=C\C=C(/C)C(=O)NC2=CC(=O)C(c3ccccc3)=C(C[C@@H](C)C[C@H](OC)[C@H](O)[C@@H](C)/C=C(\C)[C@@H]1OC(N)=O)C2=O,–,–
2.5,2.1,–,–,> 10,–,CO[C@H]1/C=C\C=C(/C)C(=O)NC2=CC(=O)C(NC(=O)c3ccc(CN4CCCCC4)cc3)=C(C[C@@H](C)C[C@H](OC)[C@H](O)[C@@H](C)/C=C(\C)[C@@H]1OC(N)=O)C2=O,–,–
1,1.3,–,–,0.2,–,CO[C@H]1/C=C\C=C(/C)C(=O)NC2=CC(=O)C(NC(=O)c3ccc(CN4CCN(c5ccc([N+](=O)[O-])cc5)CC4)cc3)=C(C[C@@H](C)C[C@H](OC)[C@H](O)[C@@H](C)/C=C(\C)[C@@H]1OC(N)=O)C2=O,–,–
15,20,–,–,1.7,–,CO[C@H]1/C=C\C=C(/C)C(=O)NC2=CC(=O)C(NC(=O)C(C)=O)=C(C[C@@H](C)C[C@H](OC)[C@H](O)[C@@H](C)/C=C(\C)[C@@H]1OC(N)=O)C2=O,–,–
5.5,5.8,–,–,0.6,–,CO[C@H]1/C=C\C=C(/C)C(=O)NC2=CC(=O)C(NC(=O)c3ccc(CN4CCN(C5CCCCC5)CC4)cc3)=C(C[C@@H](C)C[C@H](OC)[C@H](O)[C@@H](C)/C=C(\C)[C@@H]1OC(N)=O)C2=O,–,–
17,3,200,–,1.7,–,CO[C@H]1/C=C\C=C(/C)C(=O)NC2=CC(=O)C(NC(=O)c3ccc(CN(C)C)cc3)=C(C[C@@H](C)C[C@H](OC)[C@H](O)[C@@H](C)/C=C(\C)[C@@H]1OC(N)=O)C2=O,0.015,> 30
5,8,67,0.12,0.8,–,CO[C@H]1/C=C\C=C(/C)C(=O)NC2=CC(=O)C(NC(=O)c3ccc(CN4CCN(C)CC4)cc3)=C(C[C@@H](C)C[C@H](OC)[C@H](O)[C@@H](C)/C=C(\C)[C@@H]1OC(N)=O)C2=O,–,–
1.1,1,92,–,0.14,–,CCN(Cc1ccccc1)Cc1ccc(C(=O)NC2=C3C[C@@H](C)C[C@H](OC)[C@H](O)[C@@H](C)/C=C(\C)[C@H](OC(N)=O)[C@@H](OC)/C=C\C=C(/C)C(=O)NC(=CC2=O)C3=O)cc1,0.012,0.2
–,10,–,–,1,–,CO[C@H]1/C=C\C=C(/C)C(=O)NC2=CC(=O)C(NC(=O)c3cccc(CCl)c3)=C(C[C@@H](C)C[C@H](OC)[C@H](O)[C@@H](C)/C=C(\C)[C@@H]1OC(N)=O)C2=O,–,–
3,1.5,–,–,0.22,–,COc1ccc(N2CCN(Cc3ccc(C(=O)NC4=C5C[C@@H](C)C[C@H](OC)[C@H](O)[C@@H](C)/C=C(\C)[C@H](OC(N)=O)[C@@H](OC)/C=C\C=C(/C)C(=O)NC(=CC4=O)C5=O)cc3)CC2)cc1,–,–
–,–,40,–,–,0.7,C=CCNC1=C2C[C@@H](C)C[C@H](OC)[C@H](O)[C@@H](C)/C=C(\C)[C@H](OC(N)=O)[C@@H](OC)/C=C/C=C(\C)C(=O)NC(=CC1=O)C2=O,–,–
1.3,0.9,–,–,0.18,–,COc1cccc(C(=O)NC2=C3C[C@@H](C)C[C@H](OC)[C@H](O)[C@@H](C)/C=C(\C)[C@H](OC(N)=O)[C@@H](OC)/C=C\C=C(/C)C(=O)NC(=CC2=O)C3=O)c1,–,–
1.5,1.5,–,–,0.25,–,CO[C@H]1/C=C\C=C(/C)C(=O)NC2=CC(=O)C(NC(=O)c3ccc(F)cc3)=C(C[C@@H](C)C[C@H](OC)[C@H](O)[C@@H](C)/C=C(\C)[C@@H]1OC(N)=O)C2=O,–,–
